Measured values taken from ChEMBL document CHEMBL3091351, “The 3,7-diazabicyclo[3.3.1]nonane scaffold for subtype selective nicotinic acetylcholine receptor (nAChR) ligands. Part 1: the influence of different hydrogen bond acceptor systems on alkyl and (hetero)aryl substituents” (Bioorg Med Chem, 2013).

Experiments:
[1] = target: Neuronal acetylcholine receptor; alpha4/beta2 (Rattus norvegicus, UniProt P09483+P12390); assay: Displacement of [3H]epibatidine from alpha4beta2 nAChR in Sprague-Dawley rat forebrain P2 fraction after 90 mins by liquid scintillation counting analysis
Neuronal acetylcholine receptor; alpha4/beta2, sequence (P09483 whole entry): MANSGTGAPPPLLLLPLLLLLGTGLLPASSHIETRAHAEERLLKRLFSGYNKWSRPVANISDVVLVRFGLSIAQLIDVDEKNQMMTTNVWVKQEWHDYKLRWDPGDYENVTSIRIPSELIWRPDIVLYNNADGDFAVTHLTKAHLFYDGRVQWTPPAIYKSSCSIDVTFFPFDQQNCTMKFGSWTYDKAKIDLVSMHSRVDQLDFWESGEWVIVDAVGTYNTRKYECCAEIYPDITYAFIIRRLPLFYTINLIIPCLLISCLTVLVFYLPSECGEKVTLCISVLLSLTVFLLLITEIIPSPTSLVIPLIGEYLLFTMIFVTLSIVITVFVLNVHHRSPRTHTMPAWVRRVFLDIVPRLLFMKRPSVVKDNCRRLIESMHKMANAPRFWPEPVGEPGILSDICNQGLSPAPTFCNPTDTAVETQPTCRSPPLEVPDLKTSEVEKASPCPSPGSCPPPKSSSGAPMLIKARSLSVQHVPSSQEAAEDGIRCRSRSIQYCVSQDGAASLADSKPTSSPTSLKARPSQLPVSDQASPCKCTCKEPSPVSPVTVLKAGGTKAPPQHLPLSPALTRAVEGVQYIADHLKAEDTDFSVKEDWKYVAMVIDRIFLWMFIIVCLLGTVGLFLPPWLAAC
Neuronal acetylcholine receptor; alpha4/beta2, sequence (P12390 whole entry): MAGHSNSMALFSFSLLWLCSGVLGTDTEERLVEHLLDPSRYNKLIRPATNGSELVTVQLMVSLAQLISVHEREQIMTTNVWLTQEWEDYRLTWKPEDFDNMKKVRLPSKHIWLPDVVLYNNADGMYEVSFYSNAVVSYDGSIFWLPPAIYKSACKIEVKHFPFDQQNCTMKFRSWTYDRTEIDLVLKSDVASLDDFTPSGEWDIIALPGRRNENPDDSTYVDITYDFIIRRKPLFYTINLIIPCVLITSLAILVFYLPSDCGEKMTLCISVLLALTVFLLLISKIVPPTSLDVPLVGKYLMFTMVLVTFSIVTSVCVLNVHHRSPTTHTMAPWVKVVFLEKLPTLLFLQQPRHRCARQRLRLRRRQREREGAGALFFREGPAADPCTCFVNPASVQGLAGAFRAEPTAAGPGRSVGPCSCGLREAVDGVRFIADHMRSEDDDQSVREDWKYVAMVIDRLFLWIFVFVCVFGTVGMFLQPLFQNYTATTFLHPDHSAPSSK
Method in brief: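 Rat forebrain P2 membranes (60 µg protein) in HSS buffer with 0.5 nM (±)-[3H]epibatidine and 6–9 test concentrations. Incubated 90 min at 22 °C; non-specific binding defined with 300 µM (−)-nicotine. Filtered through PEI-presoaked glass fibre filters and counted by liquid scintillation. Run in duplicate to quadruplicate, with 2–10 independent experiments.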

[2] = Displacement of [3H]epibatidine from (alpha1)2beta1gammadelta nAChR in Torpedo californica electroplax after 90 mins by liquid scintillation counting analysis; design: species or system Tetronarce californica
Method in brief: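 Torpedo californica electroplax membranes (60–70 µg) incubated with (±)-[3H]epibatidine and 6–9 test concentrations in HSS buffer, 90 min at 22 °C. 300 µM (−)-nicotine defined non-specific binding. PEI-presoaked glass fibre filtration, scintillation counting; duplicate to quadruplicate, 2–10 independent experiments.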

[3] = target: Neuronal acetylcholine receptor subunit alpha-7 (Rattus norvegicus, UniProt Q05941); assay: Displacement of [3H]methyllycaconitine from alpha7 nAChR in Sprague-Dawley rat forebrain P2 fraction after 90 mins by liquid scintillation counting analysis
Neuronal acetylcholine receptor subunit alpha-7, sequence (Q05941 whole entry): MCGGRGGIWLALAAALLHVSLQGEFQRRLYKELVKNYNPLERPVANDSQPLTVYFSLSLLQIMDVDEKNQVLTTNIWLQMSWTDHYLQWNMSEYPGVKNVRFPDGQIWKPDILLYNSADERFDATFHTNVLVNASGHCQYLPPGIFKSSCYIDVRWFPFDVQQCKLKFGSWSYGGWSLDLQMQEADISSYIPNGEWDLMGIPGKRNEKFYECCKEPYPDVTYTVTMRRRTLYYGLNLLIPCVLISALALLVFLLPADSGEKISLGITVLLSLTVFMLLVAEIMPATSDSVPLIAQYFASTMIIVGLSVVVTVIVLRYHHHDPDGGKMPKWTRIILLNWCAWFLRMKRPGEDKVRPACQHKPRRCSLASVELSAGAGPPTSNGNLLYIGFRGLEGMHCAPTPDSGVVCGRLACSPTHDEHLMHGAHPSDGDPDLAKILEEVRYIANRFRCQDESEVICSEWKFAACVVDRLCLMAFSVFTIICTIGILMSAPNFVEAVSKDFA

[4] = Displacement of [3H]epibatidine from alpha3beta4 nAChR in calf adrenal membranes fraction after 90 mins by liquid scintillation counting analysis; type: cell membranes, Bos taurus
Method in brief: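 Calf adrenal membranes (60–70 µg) in HSS buffer with 0.5 nM (±)-[3H]epibatidine, 6–9 test concentrations, 90 min at 22 °C. Non-specific binding with 300 µM (−)-nicotine. PEI-presoaked glass fibre filtration, liquid scintillation read-out; duplicate to quadruplicate, 2–10 independent experiments.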

SMILES	Ki [1]	Ki [2]	Ki [3]	Ki [4]
COc1ccc(C(=O)N2C[C@@H]3CNC[C@@H](C3)C2)c(OC)c1	> 1 µM	> 10 µM	> 5 µM	> 5 µM
O=C(c1ccc2ccccc2c1)N1C[C@@H]2CNC[C@@H](C2)C1	0.447 µM		> 10 µM	> 10 µM
Cc1ccc(C(=O)N2C[C@@H]3CNC[C@@H](C3)C2)cc1	0.221 µM	> 10 µM	> 10 µM	> 5 µM
Cn1cccc1C(=O)N1C[C@@H]2CNC[C@@H](C2)C1	0.662 µM			
O=C(c1cccc2ccccc12)N1C[C@@H]2CNC[C@@H](C2)C1	> 10 µM		> 10 µM	
O=C(c1cccc(F)c1)N1C[C@@H]2CNC[C@@H](C2)C1	0.386 µM	> 10 µM		> 5 µM
O=C(c1ccc(Cl)cc1)N1C[C@@H]2CNC[C@@H](C2)C1	0.13 µM		> 10 µM	
N#Cc1cccc(S(=O)(=O)N2C[C@@H]3CNC[C@@H](C3)C2)c1	0.97 µM		> 10 µM	> 10 µM
O=C(c1ccccc1)N1C[C@@H]2CNC[C@@H](C2)C1	0.454 µM	> 10 µM	> 10 µM	> 5 µM
CCCN1C[C@H]2C[C@@H](C1)CN(C(C)=O)C2	> 5 µM			
CS(=O)(=O)N1C[C@@H]2CNC[C@@H](C2)C1	> 5 µM	> 10 µM		
N#Cc1ccc(C(=O)N2C[C@@H]3CNC[C@@H](C3)C2)cc1	0.0207 µM	> 5 µM	> 10 µM	> 10 µM
O=C(C1CCCCC1)N1C[C@@H]2CNC[C@@H](C2)C1	> 5 µM	> 10 µM	> 10 µM	> 5 µM
O=C(c1ccc([N+](=O)[O-])cc1)N1C[C@@H]2CNC[C@@H](C2)C1	0.0159 µM	> 5 µM	1.73 µM	4.2 µM
O=C(c1ccc(Br)cc1)N1C[C@@H]2CNC[C@@H](C2)C1	0.138 µM		> 10 µM	> 10 µM
O=C(c1cccc([N+](=O)[O-])c1)N1C[C@@H]2CNC[C@@H](C2)C1	> 2 µM	> 10 µM	> 10 µM	> 10 µM
O=C(c1cccc(C(F)(F)F)c1)N1C[C@@H]2CNC[C@@H](C2)C1	0.147 µM	> 10 µM		> 3 µM
O=C(N1CCC(Cc2ccccc2)CC1)N1C[C@@H]2CNC[C@@H](C2)C1	> 10 µM	> 5 µM	> 5 µM	> 10 µM
CC(C)(C)c1ccc(C(=O)N2C[C@@H]3CNC[C@@H](C3)C2)cc1	> 10 µM	> 10 µM	> 10 µM	> 10 µM
O=C(c1ccc2ncccc2c1)N1C[C@@H]2CNC[C@@H](C2)C1	0.0813 µM		> 10 µM	> 5 µM
O=C(c1c[nH]c2ccccc12)N1C[C@@H]2CNC[C@@H](C2)C1	> 10 µM	> 10 µM	> 10 µM	> 10 µM
O=C(c1ccnc2ccccc12)N1C[C@@H]2CNC[C@@H](C2)C1	0.162 µM	> 10 µM		> 5 µM
O=C(N1CCOCC1)N1C[C@@H]2CNC[C@@H](C2)C1	3.8 µM			
c1ccc(CN2C[C@@H]3CNC[C@@H](C3)C2)cc1	> 10 µM	> 10 µM	> 5 µM	0.57 µM
O=C(c1cccs1)N1C[C@@H]2CNC[C@@H](C2)C1	0.0176 µM	> 10 µM	> 10 µM	> 10 µM

SMILES	Ki [1]	Ki [2]	Ki [3]	Ki [4]
O=[N+]([O-])c1ccc(S(=O)(=O)N2C[C@@H]3CNC[C@@H](C3)C2)cc1	0.135 µM	> 10 µM	> 10 µM	5.7 µM
CCN(CC)C(=O)N1C[C@@H]2CNC[C@@H](C2)C1	> 3 µM			
O=C(c1ccc2cn[nH]c2c1)N1C[C@@H]2CNC[C@@H](C2)C1	0.205 µM			
N#Cc1ccc(S(=O)(=O)N2C[C@@H]3CNC[C@@H](C3)C2)cc1	0.645 µM		> 10 µM	> 10 µM
O=C(c1cccnc1)N1C[C@@H]2CNC[C@@H](C2)C1	0.455 µM	> 10 µM	> 10 µM	> 10 µM
O=S(=O)(c1ccc(Br)cc1)N1C[C@@H]2CNC[C@@H](C2)C1	> 5 µM			
O=C(c1cc2ccccc2[nH]1)N1C[C@@H]2CNC[C@@H](C2)C1	> 10 µM	> 10 µM	> 10 µM	> 10 µM
Cc1ccc(S(=O)(=O)N2C[C@@H]3CNC[C@@H](C3)C2)cc1	0.858 µM		> 10 µM	> 10 µM
CC(C)(C)OC(=O)N1C[C@@H]2CNC[C@@H](C2)C1	0.045 µM	> 10 µM	> 5 µM	1.28 µM
O=C(c1ccc(F)cc1)N1C[C@@H]2CNC[C@@H](C2)C1	0.197 µM	> 10 µM	> 10 µM	> 10 µM
O=C(c1ccc(O)cc1)N1C[C@@H]2CNC[C@@H](C2)C1	0.105 µM		> 1 µM	
CCN1C[C@H]2C[C@@H](C1)CN(C(C)=O)C2	> 5 µM			
O=S(=O)(c1ccccc1)N1C[C@@H]2CNC[C@@H](C2)C1	> 5 µM		> 10 µM	> 10 µM
O=C(c1ccc2ccccc2n1)N1C[C@@H]2CNC[C@@H](C2)C1	> 1 µM	> 10 µM		
O=C(c1cncc(Br)c1)N1C[C@@H]2CNC[C@@H](C2)C1	0.292 µM	> 10 µM	> 10 µM	> 5 µM
O=C(c1ccc(Cl)nc1)N1C[C@@H]2CNC[C@@H](C2)C1	0.194 µM			> 1 µM
CC(=O)N1C[C@@H]2C[C@@H](CN(C)C2)C1	0.2 µM			
CN(C)C(=O)N1C[C@@H]2CNC[C@@H](C2)C1	0.499 µM			> 1 µM
O=C(c1ccccc1[N+](=O)[O-])N1C[C@@H]2CNC[C@@H](C2)C1	> 10 µM	> 10 µM	> 10 µM	> 10 µM
O=C(c1cccc(Cl)c1)N1C[C@@H]2CNC[C@@H](C2)C1	> 1 µM			
O=C(c1ccccc1Cl)N1C[C@@H]2CNC[C@@H](C2)C1	> 10 µM			
Cc1ccccc1C(=O)N1C[C@@H]2CNC[C@@H](C2)C1	> 10 µM	> 10 µM	> 10 µM	> 10 µM
O=C(N1CCCC1)N1C[C@@H]2CNC[C@@H](C2)C1	> 5 µM	> 10 µM	> 10 µM	> 10 µM
O=C(c1cnccn1)N1C[C@@H]2CNC[C@@H](C2)C1	0.0732 µM	> 10 µM	> 10 µM	> 10 µM
O=C(c1ccc2[nH]ccc2c1)N1C[C@@H]2CNC[C@@H](C2)C1	1.8 µM			
